Values after ≈ are worked out from the molar mass of the structure shown.
Legend:
[1] = system: Aeromonas allosaccharophila; assay: Antimicrobial activity against Aeromonas allosaccharophila AL-1 expressing beta-lactamase PER6 by agar dilution method; assay type: functional
Procedure, shortened: (§1)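 The test organism was environmental isolate AL-1, recovered from Seine River water on MacConkey agar containing ceftazidime (2 μg/ml). It was identified by API 32GN and 16S rRNA gene sequencing. MICs were determined by agar dilution on Mueller-Hinton agar and interpreted by CLSI guidelines.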

Escherichia coli [2] = assay: Antimicrobial activity against Escherichia coli DH10B harboring recombinant Aeromonas allosaccharophila AL-1 beta-lactamase PER6 by agar dilution method; assay type: functional; conditions: K-12 DH10B
Escherichia coli [3] = assay: Antimicrobial activity against Escherichia coli DH10B harboring recombinant Aeromonas allosaccharophila AL-1 beta-lactamase PER1 by agar dilution method; assay type: functional; conditions: K-12 DH10B
Escherichia coli [4] = assay: Antimicrobial activity against Escherichia coli DH10B harboring recombinant Aeromonas allosaccharophila AL-1 beta-lactamase PER2 by agar dilution method; assay type: functional; conditions: K-12 DH10B
Escherichia coli [5] = assay: Antimicrobial activity against Escherichia coli DH10B by agar dilution method; assay type: functional; conditions: K-12 DH10B
Procedure, shortened: (§2)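 MICs measured by agar dilution on Mueller-Hinton agar plates, the method used for imipenem and imipenem combined with clavulanate; other MICs were obtained by Etest. Results were interpreted according to CLSI guidelines. Test strains were E. coli DH10B recombinants carrying cloned PER-1, PER-2 or PER-6 β-lactamase genes.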

[6] = system: Aeromonas allosaccharophila; assay: Ratio of Kcat to Km for Aeromonas allosaccharophila AL-1 beta-lactamase PER2
[7] = system: Aeromonas allosaccharophila; assay: Antimicrobial activity against Aeromonas allosaccharophila AL-1 expressing beta-lactamase PER6 by agar dilution method in presence of 4 ug/ml of clavulanic acid; assay type: functional; procedure, shortened: as §1
Escherichia coli [8] = assay: Antimicrobial activity against Escherichia coli DH10B harboring recombinant Aeromonas allosaccharophila AL-1 beta-lactamase PER6 by agar dilution method in presence of 4 ug/ml of clavulanic acid; assay type: functional; conditions: K-12 DH10B
Escherichia coli [9] = assay: Antimicrobial activity against Escherichia coli DH10B harboring recombinant Aeromonas allosaccharophila AL-1 beta-lactamase PER1 by agar dilution method in presence of 4 ug/ml of clavulanic acid; assay type: functional; conditions: K-12 DH10B
Escherichia coli [10] = assay: Antimicrobial activity against Escherichia coli DH10B harboring recombinant Aeromonas allosaccharophila AL-1 beta-lactamase PER2 by agar dilution method in presence of 4 ug/ml of clavulanic acid; assay type: functional; conditions: K-12 DH10B
Escherichia coli [11] = assay: Antimicrobial activity against Escherichia coli DH10B by agar dilution method in presence of 4 ug/ml of clavulanic acid; assay type: functional; conditions: K-12 DH10B; procedure, shortened: as §2

Row | Compound | MIC [1] | MIC (Escherichia coli [2]) | MIC (Escherichia coli [3]) | MIC (Escherichia coli [4]) | MIC (Escherichia coli [5]) | kcat/Km [6] | MIC [7] | MIC (Escherichia coli [8]) | MIC (Escherichia coli [9]) | MIC (Escherichia coli [10]) | MIC (Escherichia coli [11])
1 | CCN1CCN(C(=O)N[C@@H](C(=O)N[C@@H]2C(=O)N3[C@@H]2SC(C)(C)[C@@H]3C(=O)O)c2ccccc2)C(=O)C1=O [PIPERACILLIN] | 4 µg/mL (≈ 7.73 µM) | 256 µg/mL | 32 µg/mL | 256 µg/mL | 1 µg/mL (≈ 1.93 µM) | 200000 M⁻¹ s⁻¹ |  |  |  |  | 
2 | CC1(C)S[C@@H]2[C@H](NC(=O)[C@H](N)c3ccc(O)cc3)C(=O)N2[C@H]1C(=O)O [AMOXICILLIN] | > 256 µg/mL | > 256 µg/mL | > 256 µg/mL | > 256 µg/mL | 4 µg/mL (≈ 10.9 µM) |  | 12 µg/mL | 4 µg/mL | 4 µg/mL | 6 µg/mL | 4 µg/mL
3 | CO/N=C(\C(=O)N[C@@H]1C(=O)N2C(C(=O)[O-])=C(C[N+]3(C)CCCC3)CS[C@H]12)c1csc(N)n1 | 0.5 µg/mL (≈ 1.04 µM) | 32 µg/mL | 16 µg/mL | 32 µg/mL |  | 20000 M⁻¹ s⁻¹ |  |  |  |  | 
4 | CC1(C)S[C@@H]2[C@H](NC(=O)[C@H](N)c3ccccc3)C(=O)N2[C@H]1C(=O)O |  |  |  |  |  | 330000 M⁻¹ s⁻¹ |  |  |  |  | 
5 | CC(=O)OCC1=C(C(=O)O)N2C(=O)[C@@H](NC(=O)Cc3cccs3)[C@H]2SC1 [CEPHALOTHIN] | 16 µg/mL (≈ 40.4 µM) | > 256 µg/mL | > 256 µg/mL | > 256 µg/mL | 2 µg/mL (≈ 5.04 µM) | 670000 M⁻¹ s⁻¹ |  |  |  |  | 
6 | CO/N=C(\C(=O)N[C@@H]1C(=O)N2C(C(=O)[O-])=C(C[n+]3cccc4c3CCC4)CS[C@H]12)c1csc(N)n1 [CEFPIROME] | 0.5 µg/mL (≈ 0.972 µM) | 8 µg/mL | 16 µg/mL | 16 µg/mL | 0.06 µg/mL (≈ 0.117 µM) |  |  |  |  |  | 
7 | CO[C@@]1(NC(=O)Cc2cccs2)C(=O)N2C(C(=O)O)=C(COC(N)=O)CS[C@@H]21 [CEFOXITIN] | 0.5 µg/mL (≈ 1.17 µM) | 2 µg/mL | 2 µg/mL | 2 µg/mL | 1 µg/mL (≈ 2.34 µM) | < 10000 M⁻¹ s⁻¹ |  |  |  |  | 
8 | CC1(C)S[C@@H]2[C@H](NC(=O)[C@H](C(=O)O)c3ccsc3)C(=O)N2[C@H]1C(=O)O [TICARCILLIN] | > 256 µg/mL | > 256 µg/mL | > 256 µg/mL | > 256 µg/mL | 4 µg/mL (≈ 10.4 µM) |  | 256 µg/mL | 12 µg/mL | 16 µg/mL | 16 µg/mL | 4 µg/mL

From ChEMBL document CHEMBL1687755, “PER-6, an extended-spectrum beta-lactamase from Aeromonas allosaccharophila” (Antimicrob Agents Chemother, 2010)
